Calls of active or inactive are those of the source. The calls are words filed in the database; no cut-off is given here.

The nature of series [1]: Drug concentration in Wistar rat urine at 4 mg/kg, iv after 3 hrs by LC/MS analysis. The note with it: read-out: Ct. It counts as ADME, organism-based. An outline of the steps:
(§1)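 Male Wistar rats (250–300 g) dosed 4 mg/kg iv in saline containing 20% dimethylacetamide and 1.28 mg/mL NaOH. Tail-vein blood taken at 15, 30, 60, 120, 180 min without anticoagulant, serum separated; urine collected 3 h in metabolic cages; samples frozen at –20 °C. LC/MS (ESI positive) quantitation against standards spiked into control rat urine or plasma.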

The target in a further series is T1, Urea transporter 2 (Rattus norvegicus, UniProt Q62668).
T1 sequence (Q62668 whole entry): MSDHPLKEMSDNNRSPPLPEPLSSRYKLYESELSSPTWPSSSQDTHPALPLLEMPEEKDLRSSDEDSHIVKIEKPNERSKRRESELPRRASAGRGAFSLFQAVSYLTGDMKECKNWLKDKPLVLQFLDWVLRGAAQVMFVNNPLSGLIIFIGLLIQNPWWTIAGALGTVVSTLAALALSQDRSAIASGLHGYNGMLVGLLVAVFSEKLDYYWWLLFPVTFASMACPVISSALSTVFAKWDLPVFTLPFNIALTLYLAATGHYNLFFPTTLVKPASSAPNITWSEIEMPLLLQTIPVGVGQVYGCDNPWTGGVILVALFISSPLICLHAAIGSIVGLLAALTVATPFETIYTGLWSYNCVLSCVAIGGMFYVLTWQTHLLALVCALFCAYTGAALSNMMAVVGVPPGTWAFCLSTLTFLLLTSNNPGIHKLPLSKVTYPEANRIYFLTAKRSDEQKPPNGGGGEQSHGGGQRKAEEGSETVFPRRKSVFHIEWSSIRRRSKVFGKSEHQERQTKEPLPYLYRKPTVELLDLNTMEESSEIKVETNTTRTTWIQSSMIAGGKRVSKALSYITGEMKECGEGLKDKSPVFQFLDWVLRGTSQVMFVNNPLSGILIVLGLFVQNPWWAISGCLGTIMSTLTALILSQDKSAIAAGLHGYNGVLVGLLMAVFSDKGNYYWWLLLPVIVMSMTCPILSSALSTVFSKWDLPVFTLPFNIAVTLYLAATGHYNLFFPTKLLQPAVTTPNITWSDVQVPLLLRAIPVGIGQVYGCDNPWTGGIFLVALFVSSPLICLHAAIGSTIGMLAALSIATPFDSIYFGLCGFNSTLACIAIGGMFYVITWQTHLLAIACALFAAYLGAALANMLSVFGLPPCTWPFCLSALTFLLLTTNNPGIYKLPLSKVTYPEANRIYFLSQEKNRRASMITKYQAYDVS
As to the kind of experiment: Inhibition of rat UT-A1 expressed in MDCK cells incubated for 15 mins by fluorescence plate reader assay. It counts as cell-based.

Series [2] can be described thus: Drug concentration in Wistar rat serum at 4 mg/kg, iv after 3 hrs by LC/MS analysis. It counts as ADME, organism-based. An outline of the steps:
as §1

In series [3] the test system is Rattus norvegicus. Nature of the series: Diuretic activity in Wistar rat assessed as reduction in urine osmolality at 4 mg/kg, iv after 3 hrs. It counts as functional, organism-based. In short, it runs like this:
(§2)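 Male Wistar rats (250–300 g), acclimated in metabolic cages 3 days (6 h/day). Urine voided spontaneously over 3 h before dosing, then 4 mg/kg iv via catheter in saline with 20% dimethylacetamide and 1.28 mg/mL NaOH, or vehicle. Urine collected 3 h after dosing; volume and osmolality compared with pretreatment (paired t-test); mean ± SEM, n = 4.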

The next series concerns MDCK. As to the kind of experiment: Cytotoxicity against dog MDCK cells at 10 uM after 24 hrs by alamar blue assay. It counts as cell-based, Canis lupus familiaris. An outline of the steps:
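MDCK cells stably co-expressing rat UT-A1, YFP-H148Q/V163S and human AQP1 grown 24 h at 37 °C, then exposed to compound at 10 µM for 24 h; viability read by AlamarBlue; mean ± SEM, n = 3.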
A general note: Resazurin is reduced to fluorescent resorufin, in cell work by metabolically active cells.

Series [4] is described as follows: Metabolic stability in Sprague-Dawley rat liver microsomes assessed as compound remaining at 5 uM preincubated for 5 mins followed by NADPH addition and measured at 30 mins by LC/MS analysis. It counts as ADME, Microsome. The note with it: time 35 min, read-out: Stabilty. In short, it runs like this:
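Compound at 5 µM preincubated 5 min at 37 °C with male Sprague-Dawley rat liver microsomes (1 mg protein/mL) in 0.1 M PBS pH 7.4. 1 mM NADPH then added, incubation continued at 37 °C for set times, then chilled and EtOAc-extracted. Parent compound measured by LC/MS as peak area/internal standard ratio; mean ± SEM, n = 3.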
For orientation: Microsomes from liver hold many membrane-bound enzymes, among them those of drug oxidation.

Series [5] relates to Rattus norvegicus. As to the kind of experiment: Diuretic activity in Wistar rat assessed as increase in urine volume at 4 mg/kg, iv after 3 hrs. It counts as functional, organism-based. In short, it runs like this: as §2
For a further series, the target named is T2, Urea transporter 1 (Rattus norvegicus, UniProt P97689).
T2 sequence (P97689 whole entry): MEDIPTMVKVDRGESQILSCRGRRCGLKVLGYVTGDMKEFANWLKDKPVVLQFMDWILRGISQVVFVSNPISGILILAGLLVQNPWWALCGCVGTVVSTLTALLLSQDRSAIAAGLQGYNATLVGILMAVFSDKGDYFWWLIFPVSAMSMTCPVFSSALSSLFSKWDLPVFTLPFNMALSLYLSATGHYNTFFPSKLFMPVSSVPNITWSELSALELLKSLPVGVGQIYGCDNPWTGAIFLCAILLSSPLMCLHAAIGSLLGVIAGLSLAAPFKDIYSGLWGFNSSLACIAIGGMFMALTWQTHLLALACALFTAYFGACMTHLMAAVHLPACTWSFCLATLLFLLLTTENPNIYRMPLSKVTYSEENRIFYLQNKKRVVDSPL
Nature of the series: Inhibition of rat UT-B incubated for 15 mins. In short, it runs like this: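 Rat whole blood diluted to ~1.5% hematocrit in PBS with 1.25 M acetamide and 5 mM glucose; compound incubated 15 min, then cells mixed into isomolar buffer; lysis read by absorbance at 710 nm. Isomolar buffer as non-lysed and 0.7 mM phloretin as lysed control; % lysis computed from these; mean ± SEM, n = 3.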

Regarding `CCCc1nnc2c(Oc3ccc(NS(=O)(=O)c4cc(Cl)ccc4OC)cc3)nc3cc(F)c(F)cc3n12`, the concentration at 3 h was 6 µM in series [1] and greater than 2 µM in series [2]. Also, the IC50 is 300 nM against Urea transporter 2 and 800 nM at Urea transporter 1. Besides, the outcome in the series with Rattus norvegicus [3] and in the series on Rattus norvegicus [5] was Active. Moreover, in the series on MDCK, the Activity result is on record as “Non-Toxic”. The remaining at 0.5 h, 5 µM in series [4] turned out to be 60%.

A word on the IC50: it is the point on the concentration scale where inhibition reaches its midpoint. High values mean weaker potency, low ones greater potency.

Values taken from ChEMBL document CHEMBL4834390, “Nanomolar-Potency 1,2,4-Triazoloquinoxaline Inhibitors of the Kidney Urea Transporter UT-A1” (J Med Chem, 2018).
